ChEMBL document CHEMBL5356993, “Novel pyrazolo[3,4-d]pyrimidine derivatives: design, synthesis, anticancer evaluation, VEGFR-2 inhibition, and antiangiogenic activity” (RSC Med Chem, 2023)

What was measured:
Format in all cases: functional
Conditions in all cases: read-out: GI
[1] = system: SK-MEL-28; experiment: Antiproliferative activity against human SK-MEL-28 cells assessed as cell growth inhibition at 10 uM incubated for 48 hrs by SRB assay relative to control
In short: (§1)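 Cells plated in 96-well plates at […] cells/well and preincubated 24 h at 37 °C, 5% CO2. Time-zero plates were TCA-fixed. Compound was diluted in medium with 50 µg/mL gentamicin and cells exposed for 48 h. Adherent cells fixed with 10% final TCA; suspension cells with 16% final TCA. Plates stained with 0.4% SRB in 1% acetic acid, dye solubilized in 10 mM Trizma, absorbance read at 515 nm. Percent growth calculated against time-zero and control.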

[2] = system: SN12C; experiment: Antiproliferative activity against human SN12C cells assessed as cell growth inhibition at 10 uM incubated for 48 hrs by SRB assay relative to control
[3] = system: COLO 205; experiment: Antiproliferative activity against human COLO 205 cells assessed as cell growth inhibition at 10 uM incubated for 48 hrs by SRB assay relative to control
[4] = system: OVCAR-4; experiment: Antiproliferative activity against human OVCAR-4 cells assessed as cell growth inhibition at 10 uM incubated for 48 hrs by SRB assay relative to control
[5] = system: MDA-MB-468; experiment: Antiproliferative activity against human MDA-MB-468 cells assessed as cell growth inhibition at 10 uM incubated for 48 hrs by SRB assay relative to control
[6] = system: HCT-15; experiment: Antiproliferative activity against human HCT-15 cells assessed as cell growth inhibition at 10 uM incubated for 48 hrs by SRB assay relative to control
[7] = system: CAKI-1; experiment: Antiproliferative activity against human CAKI-1 cells assessed as cell growth inhibition at 10 uM incubated for 48 hrs by SRB assay relative to control
[8] = system: DU-145; experiment: Antiproliferative activity against human DU-145 cells assessed as cell growth inhibition at 10 uM incubated for 48 hrs by SRB assay relative to control
[9] = system: OVCAR-3; experiment: Antiproliferative activity against human OVCAR-3 cells assessed as cell growth inhibition at 10 uM incubated for 48 hrs by SRB assay relative to control; in short: as §1
[10] = system: 786-0; experiment: Antiproliferative activity against human 786-0 cells assessed as cell growth inhibition at 10 uM incubated for 48 hrs by SRB assay relative to control
[11] = system: A498; experiment: Antiproliferative activity against human A498 cells assessed as cell growth inhibition at 10 uM incubated for 48 hrs by SRB assay relative to control; in short: as §1
[12] = system: Hs-578T; experiment: Antiproliferative activity against human Hs-578T cells assessed as cell growth inhibition at 10 uM incubated for 48 hrs by SRB assay relative to control; in short: as §1
[13] = system: LOX IMVI; experiment: Antiproliferative activity against human LOX IMVI cells assessed as cell growth inhibition at 10 uM incubated for 48 hrs by SRB assay relative to control
[14] = system: CCRF-CEM; experiment: Antiproliferative activity against human CCRF-CEM cells assessed as cell growth inhibition at 10 uM incubated for 48 hrs by SRB assay relative to control; in short: as §1
[15] = system: PC-3; experiment: Antiproliferative activity against human PC-3 cells assessed as cell growth inhibition at 10 uM incubated for 48 hrs by SRB assay relative to control
[16] = system: HOP-62; experiment: Antiproliferative activity against human HOP-62 cells assessed as cell growth inhibition at 10 uM incubated for 48 hrs by SRB assay relative to control
[17] = system: Malme-3M; experiment: Antiproliferative activity against human Malme-3M cells assessed as cell growth inhibition at 10 uM incubated for 48 hrs by SRB assay relative to control
[18] = system: MOLT-4; experiment: Antiproliferative activity against human MOLT-4 cells assessed as cell growth inhibition at 10 uM incubated for 48 hrs by SRB assay relative to control
[19] = system: UACC-62; experiment: Antiproliferative activity against human UACC-62 cells assessed as cell growth inhibition at 10 uM incubated for 48 hrs by SRB assay relative to control
In short: (§2)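 Cells pre-incubated 24 h at 37°C, 5% CO2, then exposed to compound (DMSO stock diluted in medium with 50 µg/mL gentamicin) for 48 h. Adherent cells fixed with cold TCA (final 10%, 60 min, 4°C); suspension cells fixed with 16% TCA final. Stained with 0.4% SRB in 1% acetic acid for 10 min, dye solubilized in 10 mM Trizma base, absorbance read at 515 nm. Growth calculated against time-zero and untreated control plates.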

[20] = system: HT-29; experiment: Antiproliferative activity against human HT-29 cells assessed as cell growth inhibition at 10 uM incubated for 48 hrs by SRB assay relative to control; in short: as §1
[21] = system: SF-295; experiment: Antiproliferative activity against human SF-295 cells assessed as cell growth inhibition at 10 uM incubated for 48 hrs by SRB assay relative to control; in short: as §1
[22] = system: SNB-19; experiment: Antiproliferative activity against human SNB-19 cells assessed as cell growth inhibition at 10 uM incubated for 48 hrs by SRB assay relative to control; in short: as §2
[23] = system: HCC 2998; experiment: Antiproliferative activity against human HCC 2998 cells assessed as cell growth inhibition at 10 uM incubated for 48 hrs by SRB assay relative to control
[24] = system: ACHN; experiment: Antiproliferative activity against human ACHN cells assessed as cell growth inhibition at 10 uM incubated for 48 hrs by SRB assay relative to control
[25] = system: HCT-116; experiment: Antiproliferative activity against human HCT-116 cells assessed as cell growth inhibition at 10 uM incubated for 48 hrs by SRB assay relative to control
[26] = system: HL-60(TB); experiment: Antiproliferative activity against human HL-60(TB) cells assessed as cell growth inhibition at 10 uM incubated for 48 hrs by SRB assay relative to control
In short: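 Cells were plated at […] cells/well and preincubated 24 h at 37°C, 5% CO2, with time-zero plates TCA-fixed. Compound was diluted from DMSO stock in medium with 50 µg/mL gentamicin, then exposed for 48 h. Settled suspension cells were fixed with 80% TCA (final 16%), stained with 0.4% SRB and solubilized in 10 mM Trizma, A515. Growth was taken relative to Tz and control.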

[27] = system: SNB-75; experiment: Antiproliferative activity against human SNB-75 cells assessed as cell growth inhibition at 10 uM incubated for 48 hrs by SRB assay relative to control; in short: as §2
[28] = system: M14; experiment: Antiproliferative activity against human M14 cells assessed as cell growth inhibition at 10 uM incubated for 48 hrs by SRB assay relative to control; in short: as §1
[29] = system: IGROV-1; experiment: Antiproliferative activity against human IGROV-1 cells assessed as cell growth inhibition at 10 uM incubated for 48 hrs by SRB assay relative to control
[30] = system: SF-268; experiment: Antiproliferative activity against human SF-268 cells assessed as cell growth inhibition at 10 uM incubated for 48 hrs by SRB assay relative to control
[31] = system: NCI-H522; experiment: Antiproliferative activity against human NCI-H522 cells assessed as cell growth inhibition at 10 uM incubated for 48 hrs by SRB assay relative to control; in short: as §1
[32] = system: MCF7; experiment: Antiproliferative activity against human MCF7 cells assessed as cell growth inhibition at 10 uM incubated for 48 hrs by SRB assay relative to control

| SMILES | inhibition of growth at 10 µM [1] [%] | inhibition of growth at 10 µM [2] [%] | inhibition of growth at 10 µM [3] [%] | inhibition of growth at 10 µM [4] [%] | inhibition of growth at 10 µM [5] [%] | inhibition of growth at 10 µM [6] [%] | inhibition of growth at 10 µM [7] [%] | inhibition of growth at 10 µM [8] [%] | inhibition of growth at 10 µM [9] [%] | inhibition of growth at 10 µM [10] [%] | inhibition of growth at 10 µM [11] [%] | inhibition of growth at 10 µM [12] [%] | inhibition of growth at 10 µM [13] [%] | inhibition of growth at 10 µM [14] [%] | inhibition of growth at 10 µM [15] [%] | inhibition of growth at 10 µM [16] [%] | inhibition of growth at 10 µM [17] [%] | inhibition of growth at 10 µM [18] [%] | inhibition of growth at 10 µM [19] [%] | inhibition of growth at 10 µM [20] [%] | also measured |
| --- | --- | --- | --- | --- | --- | --- | --- | --- | --- | --- | --- | --- | --- | --- | --- | --- | --- | --- | --- | --- | --- |
| Cc1nc2c(cnn2-c2ccccc2)c(=O)n1-c1ccc(N)cc1 | < 15 | 21.1 | < 15 | 48.7 | 62.4 | < 15 | 31.7 | 17.3 | < 15 | < 15 | 16.8 | 21.4 | 18.5 | 21 | 18 | 16.2 | 17.8 | < 15 | 34.5 | < 15 | inhibition of growth at 10 µM [21]: 27.1%; inhibition of growth at 10 µM [22]: < 15%; inhibition of growth at 10 µM [23]: < 15%; inhibition of growth at 10 µM [24]: 27.1%; inhibition of growth at 10 µM [25]: 25.9%; inhibition of growth at 10 µM [26]: < 15%; inhibition of growth at 10 µM [27]: 28.1%; inhibition of growth at 10 µM [28]: < 15%; inhibition of growth at 10 µM [29]: 15%; inhibition of growth at 10 µM [30]: 17.4%; inhibition of growth at 10 µM [31]: < 15%; inhibition of growth at 10 µM [32]: 37.6% |
| CC(=O)Nc1ccc(-n2c(C)nc3c(cnn3-c3ccccc3)c2=O)cc1 | < 15 | 26.1 | < 15 | 44.8 | < 15 | 15.1 | 31.1 | 17.8 | < 15 | < 15 | 16.1 | < 15 | 21.1 | 30.8 | 30.3 | < 15 | 22.3 | 43.6 | 38.3 | < 15 | inhibition of growth at 10 µM [21]: 36.5%; inhibition of growth at 10 µM [22]: 16.4%; inhibition of growth at 10 µM [23]: < 15%; inhibition of growth at 10 µM [24]: 29.8%; inhibition of growth at 10 µM [25]: 28.9%; inhibition of growth at 10 µM [26]: 28.3%; inhibition of growth at 10 µM [27]: < 15%; inhibition of growth at 10 µM [28]: < 15%; inhibition of growth at 10 µM [29]: < 15%; inhibition of growth at 10 µM [30]: < 15%; inhibition of growth at 10 µM [31]: 25%; inhibition of growth at 10 µM [32]: 44.4% |
| COc1ccc(/C=C/C(=O)c2ccc(-n3c(C)nc4c(cnn4-c4ccccc4)c3=O)cc2)cc1 | < 15 | 18.4 | < 15 | 34.3 | 88.7 | 46.5 | 25 | 16.8 | 39 | 15.4 | < 15 | < 15 | 56 | 53.6 | 34.9 | 19.5 | 39.5 | 55.3 | 50 | 28.5 | inhibition of growth at 10 µM [21]: 34.5%; inhibition of growth at 10 µM [22]: 18.2%; inhibition of growth at 10 µM [23]: < 15%; inhibition of growth at 10 µM [24]: 29%; inhibition of growth at 10 µM [25]: 90.3%; inhibition of growth at 10 µM [26]: 55.3%; inhibition of growth at 10 µM [27]: < 15%; inhibition of growth at 10 µM [28]: 46.9%; inhibition of growth at 10 µM [29]: < 15%; inhibition of growth at 10 µM [30]: < 15%; inhibition of growth at 10 µM [31]: 42.6%; inhibition of growth at 10 µM [32]: 91.7% |
